Among the data in ChEMBL document CHEMBL3244040, “Synthesis and topical antiinflammatory properties of 17,21-bis(acetyloxy)-6beta,9-difluoro-11beta-hydroxypregna-1,4-diene-3,20-dione and related 2-halogenated compounds” (J Med Chem, 1977) are ED30 and Activity values, retold here.

Molecules are shown by their SMILES. Active and inactive are the calls of the source. No cut-off for these calls is given here. Some results are limits rather than exact numbers.

Data set [1] has as its system Rattus norvegicus. Put plainly: Antiinflammatory activity in rat assessed as inhibition of cotton pellet-induced granuloma weight administered topically measured per pellet. The format is functional. In a few lines: (§1)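 Cotton-pellet granuloma test in rats; compounds suspended in 0.5% aqueous carboxymethylcellulose applied directly to the pellets, doses up to 40 µg/pellet; at least eight rats per dose. Granuloma and thymus weights converted to mg/100 g body weight. ED30 (30% inhibition) derived from log dose–response least-squares lines with 95% confidence limits, or approximated from eye-fit linear plots.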

Data set [2] deals with Rattus norvegicus. The data set can be described thus: Thymolytic activity in rat assessed as inhibition of thymus weight administered topically measured per pellet. The conditions noted are these: in vivo, topical_or_ocular. The class given is organism-based. The essentials: as §1
The subject of data set [3] is Rattus norvegicus. The data set can be described thus: Antiinflammatory activity in po dosed rat assessed as inhibition of cotton pellet-induced granuloma weight administered bid for 7 days. The format is functional, organism-based. In a few lines: (§2)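 Rat cotton-pellet granuloma test; compounds suspended in 0.5% carboxymethylcellulose in water given orally daily for seven consecutive days, doses up to 12.5 mg/kg die; at least eight rats per dose. Granuloma and thymus weights expressed as mg/100 g body weight. ED30 (30% inhibition) from log dose–response least-squares regression with 95% confidence limits, or extrapolated from eye-fit plots.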

Data set [4] has as its system Rattus norvegicus. The data set can be described thus: Thymolytic activity in po dosed rat assessed as inhibition of thymus weight administered bid for 7 days. The format is organism-based. To be noted: in vivo, 168 h. In a few lines: as §2
For data set [5], the system named is Rattus norvegicus. The data set can be described thus: Mineralocorticoid activity in rat assessed as sodium retention up to 1 mg/kg, sc. The class given is ADME, organism-based. On the set-up: dose 1 mg/kg, route subcutaneous. The conditions noted are these: in vivo.

On to `CC1(C)O[C@@H]2C[C@H]3[C@@H]4C[C@H](F)C5=CC(=O)C=C[C@]5(C)[C@@]4(F)[C@@H](O)C[C@]3(C)[C@]2(C(=O)CO)O1` [FLUOCINOLONE ACETONIDE], for which the figures for the ED30 with Rattus norvegicus [1] and in the data set with Rattus norvegicus [2] were 1.02 µg and 5 µg, respectively.

Turning to `CC(=O)OCC(=O)[C@@]1(O)CC[C@H]2[C@@H]3C[C@H](F)C4=CC(=O)C=C[C@]4(C)[C@@]3(F)[C@@H](O)C[C@@]21C`, the ED30 is 40 µg in the data set with Rattus norvegicus [1] and 20 µg in the data set with Rattus norvegicus [2].

With `CC(=O)OCC(=O)[C@@]1(OC(C)=O)CC[C@H]2[C@@H]3C[C@H](F)C4=CC(=O)C=C[C@]4(C)[C@@]3(F)[C@@H](O)C[C@@]21C`, the ED30 was found to be 0.1 µg in the data set on Rattus norvegicus [1] and 5 µg in the data set on Rattus norvegicus [2]. The outcome with Rattus norvegicus [3] was inactive. For the same compound, in the data set with Rattus norvegicus [4], the Activity result was “Non-toxic”.

With `CC(=O)OCC(=O)[C@@]1(OC(C)=O)CC[C@H]2[C@@H]3C[C@H](F)C4=CC(=O)C(Br)=C[C@]4(C)[C@@]3(F)[C@@H](O)C[C@@]21C`, the ED30 in the data set on Rattus norvegicus [1] and in the data set with Rattus norvegicus [2] was more than 40 µg in each case. In addition, the result with Rattus norvegicus [3] was inactive. Moreover, the Activity result in the data set with Rattus norvegicus [4] is given as “Non-toxic”.

On to `CC(=O)OCC(=O)[C@@]1(OC(C)=O)CC[C@H]2[C@@H]3C[C@@H](F)C4=CC(=O)C=C[C@]4(C)[C@@]3(F)[C@@H](O)C[C@@]21C`, for which the ED30 with Rattus norvegicus [1] is 40 µg; in the data set on Rattus norvegicus [2], more than 40 µg. The Activity result in the data set on Rattus norvegicus [4] is given as “Non-toxic”.

As for `CC(=O)OCC(=O)[C@@]1(O)CC[C@H]2[C@@H]3C[C@@H](F)C4=CC(=O)C=C[C@]4(C)[C@@]3(F)[C@@H](O)C[C@@]21C`, the ED30 in the data set on Rattus norvegicus [1] and in the data set on Rattus norvegicus [2] was more than 40 µg throughout.

With `C[C@]12C=C(Cl)C(=O)C=C1[C@H](F)C[C@H]1[C@@H]3CC[C@](O)(C(=O)CO)[C@@]3(C)C[C@H](O)[C@@]12F`, the ED30 in the data set with Rattus norvegicus [1] and with Rattus norvegicus [2] was more than 40 µg in each case.

For `CC(=O)OCC(=O)[C@@]1(O)CC[C@H]2[C@@H]3C[C@@H](F)C4=CC(=O)C(Cl)=C[C@]4(C)[C@@]3(F)[C@@H](O)C[C@@]21C`, the values for the ED30 with Rattus norvegicus [1] and in the data set on Rattus norvegicus [2] were 9 µg and more than 40 µg, respectively.

As to `CC(=O)OCC(=O)[C@@]1(O)CC[C@H]2[C@@H]3C[C@@H](F)C4=CC(=O)C(Br)=C[C@]4(C)[C@@]3(F)[C@@H](O)C[C@@]21C`, the ED30 is 40 µg in the data set with Rattus norvegicus [1] and more than 40 µg in the data set on Rattus norvegicus [2].

With `C[C@]12C=C(Br)C(=O)C=C1[C@H](F)C[C@H]1[C@@H]3CC[C@](O)(C(=O)CO)[C@@]3(C)C[C@H](O)[C@@]12F`, the ED30 in the data set on Rattus norvegicus [1] and with Rattus norvegicus [2] was more than 40 µg each time.

With `CC(=O)OCC(=O)[C@@]1(OC(C)=O)CC[C@H]2[C@@H]3C[C@H](F)C4=CC(=O)C(Cl)=C[C@]4(C)[C@@]3(F)[C@@H](O)C[C@@]21C`, the ED30 was more than 40 µg with Rattus norvegicus [1] and 40 µg in the data set with Rattus norvegicus [2]. Moreover, in the data set with Rattus norvegicus [3], the outcome was inactive. Moreover, the Activity result in the data set with Rattus norvegicus [4] is reported as “Non-toxic”.

For the compound `C[C@]12C=CC(=O)C=C1[C@@H](F)C[C@H]1[C@@H]3CC[C@](O)(C(=O)CO)[C@@]3(C)C[C@H](O)[C@@]12F`, the ED30 turned out to be 40 µg with Rattus norvegicus [1] and 20 µg in the data set with Rattus norvegicus [2].

`CC(=O)OCC(=O)[C@@]1(OC(C)=O)CC[C@H]2[C@@H]3C[C@@H](F)C4=CC(=O)C(Br)=C[C@]4(C)[C@@]3(F)[C@@H](O)C[C@@]21C` [HALOPREDONE ACETATE]: the ED30 in the data set on Rattus norvegicus [1] was 0.01 µg; with Rattus norvegicus [2] it was more than 1000 µg. Besides, in the data set on Rattus norvegicus [3], the outcome was inactive. Also, the Activity entry in the data set with Rattus norvegicus [4] and in the data set on Rattus norvegicus [5] was “Non-toxic” throughout.

Regarding `CC(=O)OCC(=O)[C@@]1(OC(C)=O)CC[C@H]2[C@@H]3C[C@@H](F)C4=CC(=O)C(Cl)=C[C@]4(C)[C@@]3(F)[C@@H](O)C[C@@]21C`, the ED30 with Rattus norvegicus [1] is 0.45 µg; in the data set with Rattus norvegicus [2], more than 40 µg. In addition, the result in the data set on Rattus norvegicus [3] was inactive. In addition, the Activity entry in the data set with Rattus norvegicus [4] is listed as “Non-toxic”.

As to `C[C@]12C=CC(=O)C=C1[C@H](F)C[C@H]1[C@@H]3CC[C@](O)(C(=O)CO)[C@@]3(C)C[C@H](O)[C@@]12F`, the ED30 in the data set on Rattus norvegicus [1] and with Rattus norvegicus [2] was more than 40 µg throughout.
